# Legend:
# SR = assay: Cytotoxicity against human SR cells after 48 hrs by SRB assay; format: functional; settings: read-out: GI50
# Procedure, shortened: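 NCI 60-cell-line five-dose screen. Cells were grown in 1640 medium with 5% fetal calf serum and 2 mM L-glutamine, with inoculum density set by cell line, and pre-incubated 24 h. Compound in DMSO was added at 10^-4 to 10^-8 M (10-fold steps) with 48 h continuous exposure. Growth was read by SRB protein assay, and GI50, TGI and LC50 were derived from dose-response.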
# NCI-H522 = assay: Cytotoxicity against human NCI-H522 cells after 48 hrs by SRB assay; format: functional; settings: NCI-H522, 48 h, read-out: GI50
# Procedure, shortened: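 NCI five-dose screen on the ~60-line human tumor panel. Cells grown in RPMI-1640 with 5% fetal calf serum and 2 mM L-glutamine, seeded at line-dependent density and preincubated 24 h. Compound added from DMSO at 10-fold dilutions from 10^-4 to 10^-8 M, continuous exposure 48 h. Growth read by sulforhodamine B protein stain. GI50, TGI and LC50 derived per line.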
smiles,measurement,setting,value
O=c1[nH]cc(F)c(=O)[nH]1 [FLUOROURACIL],GI50,SR,0.0238 µM
same,GI50,NCI-H522,7.28 µM

# Reference: ChEMBL document CHEMBL1944532, “Synthesis and evaluation of anticancer activity of some novel 6-aryl-2-(p-sulfamylphenyl)-pyridazin-3(2H)-ones” (Eur J Med Chem, 2012)
